Pf Dd2 growth: P. falciparum Dd2 growth inhibitors, primary screen, SYBR Green fluorescence, single dose replicates; 72 h; active compounds read low; actives 2.3% (n = 94,000); activity change, % at 10 µM; in the data active = activity change below about -80%; inconclusive = no clear call, values can overlap the other calls
GASC1 inh: inhibitors of GASC-1 (KDM4C) histone demethylase, primary screen, biochemical, single concentration HTS. AID 720574, 2013. actives 0.15% (n = 96,000). GST-KDM4C 2-372, H3K9me3 peptide, LANCE TR-FRET. inhibition, % at 12.5 µM. Lysine-specific demethylase 4C (Homo sapiens), Q9H3R0;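 active = mean replicate inhibition above about 25%, with at least 55% of replicates also reaching it, limit read from the data, passing the limit was not always enough; inconclusive = only one of those two conditions met; inactive = neither condition met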
Target sequence (Q9H3R0 2-372 limits assumed): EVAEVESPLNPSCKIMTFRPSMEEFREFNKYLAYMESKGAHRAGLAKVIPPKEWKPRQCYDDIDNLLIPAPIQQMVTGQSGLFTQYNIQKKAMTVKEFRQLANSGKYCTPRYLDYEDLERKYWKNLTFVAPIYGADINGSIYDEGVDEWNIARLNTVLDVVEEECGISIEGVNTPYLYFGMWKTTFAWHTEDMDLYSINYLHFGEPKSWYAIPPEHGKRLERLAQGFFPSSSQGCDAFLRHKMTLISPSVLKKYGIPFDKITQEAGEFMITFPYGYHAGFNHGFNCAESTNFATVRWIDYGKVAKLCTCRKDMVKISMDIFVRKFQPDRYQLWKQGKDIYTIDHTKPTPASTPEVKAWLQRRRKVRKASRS
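System: N-terminal GST-fused human GASC-1 (KDM4C) fragment, residues 2-372; amount: enzyme final amount 10 nM; incubation: reaction 30 min RT, detection step 1 h RT; medium: HEPES buffer, pH 7.5, plus ascorbate; technique: LANCE TR-FRET, Eu antibody, ULight-streptavidin, EDTA, ex 340 nm, em 618/671 nm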
IDH1 R132H inh: inhibitors of IDH1 R132H reductase, primary screen, biochemical, plate reader, single point; diaphorase/resazurin fluorescence, 60 min; inhibition, % at 10 µM; actives 0.18% (n = 70,000); AID 624101, 2012; in the data active = inhibition above about 34%; inconclusive = no clear call, values can overlap the other calls; inactive = below about 11%
T cruzi growth-1: T. cruzi intracellular proliferation inhibitors, primary screen, cell-based, beta-gal Tulahuen parasites, NIH3T3 host, luminescence. T. cruzi beta-gal in NIH3T3, GalScreen luminescence, 90 h. inhibition, % at 8.34 µM. actives 5.9% (n = 77,000);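 active = mean inhibition above about 93%, with at least 55% of replicates each passing it, limit read from the data, passing the limit was not always enough; inconclusive = only one of those two conditions holds; inactive = neither condition holds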
T cruzi growth-2: T. cruzi intracellular proliferation inhibitors, confirmation, cell-based, NIH3T3 host, beta-gal parasite, luminescence, cherry-pick | actives 72% (n = 5,600) | inhibition, % at 8.35 µM | shares compounds with T cruzi growth-1 | AID 651739, 2012 | T. cruzi beta-gal in NIH3T3, GalScreen luminescence, 90 h;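 active = mean replicate inhibition above about 95% and at least 55% of replicates individually reaching it, limit read from the data; inconclusive = only one of the two criteria is met; inactive = neither criterion is met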
T cruzi growth-3: inhibitors of intracellular T. cruzi replication, confirmation, NIH3T3 host cells, beta-gal parasites, cherry-pick, set 2. T. cruzi beta-gal in NIH3T3, GalScreen luminescence, 90 h. actives 21% (n = 5,600). AID 651740, 2012. inhibition, % at 2.09 µM. shares compounds with T cruzi growth-1;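 active = mean inhibition above about 95%, with at least 55% of replicates also reaching it, limit read from the data; inconclusive = meets just one of the two conditions; inactive = meets neither condition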
3T3 cytotox: cytotoxicity in mouse NIH/3T3 fibroblasts, confirmation, cytotoxicity control for T. cruzi proliferation inhibitor project, cell-based, cherry-pick, single point; shares compounds with T cruzi growth-1; NIH/3T3 viability, CellTiter-Glo ATP luminescence, 90 h; cytotoxicity (signal decrease), % at 8.35 µM; actives 14% (n = 5,600); AID 651742, 2012;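 active = mean signal decrease across replicates above about 35% based on untreated-well scatter, with enough replicates individually passing, limit read from the data; inconclusive = no rule stated though some were filed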
NIH3T3 tox 2: NIH/3T3 fibroblast cytotoxicity, confirmation, cytotoxicity control, cell-based, cherry-pick, single point, set 2. shares compounds with T cruzi growth-1. NIH/3T3 viability, CellTiter-Glo ATP luminescence, 90 h. inhibition, % at 24.9 µM. actives 56% (n = 5,600). AID 651744, 2012;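 active = mean loss of cell viability signal at or above a set limit, and enough replicates individually reaching it; inconclusive = meets only the mean limit or only the replicate share; inactive = meets neither condition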
A number is an active result; - = inactive; ? = inconclusive; . = not tested or not shown. Most compounds without a hit are left out; they make up all but 5.9% or so of the library.

SMILES | Pf Dd2 growth | GASC1 inh | IDH1 R132H inh | T cruzi growth-1 | T cruzi growth-2 | T cruzi growth-3 | 3T3 cytotox | NIH3T3 tox 2
O=C(OCc1cccc(C(=O)c2ccccc2)c1)c1ccc(-c2nnc(-c3ccccc3)o2)cc1 | . | . | - | . | . | . | . | .
O=C(C[C@@H]1CC[C@H]2[C@@H](COC[C@@H](O)CN2C(=O)Nc2ccc(Cl)c(Cl)c2)O1)NCc1ccc(Cl)c(Cl)c1 | - | - | . | - | . | . | . | .
COc1cccc(S(=O)(=O)N[C@@H]2CC[C@@H](CCn3cc(-c4ccccc4OC)nn3)O[C@H]2CO)c1 | - | - | - | - | . | . | . | .
COc1ccccc1C#Cc1ccc([C@@H]2[C@H](C#N)N(C(=O)C3CCC3)[C@H]2CO)cc1 | - | - | . | ? | 103 | 111 | - | 28
C/C=C/c1ccc([C@@H]2[C@@H](CO)N3CCCCN(S(=O)(=O)c4cccc(C)c4)C[C@H]23)cc1 | - | - | . | ? | 108 | - | - | 103
C[C@H]1CN([C@@H](C)CO)S(=O)(=O)c2ccc(-c3cccc(F)c3)cc2O[C@H]1CN(C)S(=O)(=O)c1ccccc1 | - | - | - | 119 | 99 | 106 | 42 | 62
C[C@@H]1CN([C@H](C)CO)C(=O)c2cccc(NC(=O)c3ccc(-c4nccs4)cc3)c2O[C@H]1CN(C)Cc1ccccc1 | - | - | - | - | . | . | . | .
C[C@H](CO)N1C[C@H](C)[C@H](CN(C)S(=O)(=O)c2ccccc2)Oc2cc(-c3cccc(F)c3)ccc2S1(=O)=O | - | - | . | 120 | 97 | 100 | - | 34
Cc1cccc(NC(=O)CN(C)S(=O)(=O)c2ccc3ccccc3c2)c1C | . | . | - | . | . | . | . | .
O=C(Nc1ccccc1F)N1CCCCN2[C@H](CO)[C@H](c3ccc(C#Cc4cccnc4)cc3)[C@H]2C1 | - | - | . | 101 | 109 | - | - | 70
C[C@@H]1CN([C@@H](C)CO)C(=O)c2cc(NC(=O)Nc3ccccc3)ccc2O[C@@H](C)CCCCO[C@@H]1CN(C)CC1CCCCC1 | - | - | - | ? | 101 | - | - | 104
C[C@@H]1CN([C@@H](C)CO)C(=O)c2cc(NC(=O)Cc3ccccc3)ccc2O[C@@H](C)CCCCO[C@H]1CN(C)CC1CCCCC1 | - | - | . | 116 | 109 | - | - | 58
C[C@@H]1CN([C@H](C)CO)S(=O)(=O)c2ccc(C3=CCCC3)cc2O[C@H]1CN(C)C(=O)C1CCC1 | - | - | - | 111 | - | - | - | 24
COC(=O)C[C@H]1CC[C@H]2[C@H](COc3ccc(NC(=O)Nc4ccc(Cl)cc4)cc3C(=O)N2C)O1 | - | - | . | 110 | 103 | 114 | - | 33
Cc1cccc(-c2ccc([C@@H]3[C@@H](CO)N4CCCCN(Cc5cncnc5)C[C@@H]34)cc2)c1 | - | - | . | - | . | . | . | .
O=C(Nc1ccc(F)cc1)N1CCCCN2[C@H](C1)[C@H](c1ccc(C3=CCCCC3)cc1)[C@@H]2CO | - | - | . | 112 | 106 | - | - | 86
NC(=O)c1ccc(NCc2cccnc2)c([N+](=O)[O-])c1 | . | . | - | . | . | . | . | .
